Efflux pump mplx = blocks antifungal efflux pumps in multiplex yeast assay | S. cerevisiae Candida pump triplex, Nile Red efflux | inhibition, % at 10 µM | 0.44% of 330,000 active;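 active = plate passing quality check with inhibition over a set limit, or well fluorescence over plate mean plus 4 SD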;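 also: Nile Red retained in pooled yeast measured as flow cytometry median fluorescence; higher means more Nile Red kept so more efflux inhibition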
Beta cell apopt = blocks beta cell apoptosis; INS-1E cytokine-induced death, ATP luminescence, 48 h; percent of positive-control rescue, neutral wells zero; protection from apoptosis, % (concentration not given with the values); 0.8% of 300,000 active; AID 435005;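 active = Every replicate reaches about 75%, or at least half do and their mean reaches it too, limit read from the data; inconclusive = At least half of replicates reach the limit but their mean does not; inactive = Under half of replicates reach the limit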;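 also: higher means more ATP so stronger rescue from cytokine killing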
SUMO Mot1 rescue = SUMOylation pathway inhibition by Mot1-301 growth rescue. S. cerevisiae Mot1-301 growth rescue, ATP luminescence, 38.5C; percent above DMSO median, 100 means doubled. growth rescue, % at 18.8 µM. 1% of 320,000 active;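 active = every valid replicate shows activation above 250% relative to neutral control wells; inactive = the rest, any valid replicate at or below 250%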
CSC inhib = blocks cancer stem cells; inhibition, % at 7.5 µM; 1.1% of 300,000 active; cancer stem cell-like cells viability, luminescence; in the data active = inhibition above about 75%; inconclusive = no clear call, values can overlap the other calls; tested in HMLE shEcad cells
WT yeast gro inh = growth inhibition of WT yeast, mitochondrial fusion screen. mitochondrial fusion phenotypic screen, WT strain. inhibition, % at 10 µM. 2.1% of 190,000 active; in the data active = inhibition above about 58%; tested in S. cerevisiae
T cruzi inh = blocks replication of Trypanosoma cruzi; T. cruzi beta-gal in NIH3T3, luminescence, 90 h; inhibition, % (test concentration not listed); 1.4% of 300,000 active;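 active = mean inhibition across valid replicates above about 55%, limit read from the data; inconclusive = mean below that limit but half or more replicates reach it; inactive = mean below it, under half of replicates reach it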;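 also: signal also drops with host cell toxicity which is not excluded here; higher percent means less beta-gal luminescence so fewer parasites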
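Assay system: NIH/3T3 host cells with β-galactosidase reporter T. cruzi; input: 5,000 host fibroblasts per well; compound: single 50 nL compound addition per well in DMSO; timing: ≥90 h infection period, 3 h prior cell attachment; measured by: GalScreen β-gal luminescence, detergent lysis, 60 min; evaluation: percent inhibition of parasite-derived β-gal signal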
Hits are given with their value; i = inactive; ? = inconclusive; nt = no result given; ! = a repeat was not active. Compounds with a hit are over-represented: about 4.8% of the library has one in this group of screens.

SMILES	Efflux pump mplx	Beta cell apopt	SUMO Mot1 rescue	CSC inhib	WT yeast gro inh	T cruzi inh
O=C(/C=C/c1ccco1)Nc1cccc(NC(=O)/C=C/c2ccco2)n1	i	i	i	i	59.5	i
OC(CNCCC1C=Nc2ccccc21)Cn1c2ccc(Cl)cc2c2cc(Cl)ccc21 (stereo unspecified)	i	99.5	i	106.4	97.5	?
CCOC(=O)C1=C(N)Oc2cc(O)ccc2C1c1cccc(Cl)c1 (stereo unspecified)	i	i	i	82	nt	i
COc1ccc2c(C(=O)CCl)c[nH]c2c1	i	i	i	i	nt	i
NS(=O)(=O)c1ccc(NNC(=O)c2sccc2Cl)cc1	i	i	i	i	nt	i
O=C(CCC(=O)N1CCN(c2ccccn2)CC1)Nc1nnc(C(F)(F)F)s1	i	i	i	i	nt	i
Cc1ccc(S(=O)(=O)Nc2ccnc(-c3cccnc3)n2)cc1	i	i	i	i	i	i
O=C(N/N=C/c1ccc(N2CCCCC2)o1)c1ccccc1[N+](=O)[O-]	i	i	i	i	i	i
Cc1nc2ccccn2c(=O)c1CCN1CCC(C(=O)c2ccc(F)cc2)CC1	i	i	427!	i	i	i
COC(=O)c1cnc(N2CCCN(S(=O)(=O)c3ccc(C(F)(F)F)cc3)CC2)nc1C(F)(F)F	i	i	i	i	nt	55.3
CCN(CC)Cc1ccc(NC(=O)c2sc3cc(Cl)ccc3c2Cl)cc1	i	i	i	101	nt	i
O=c1c2cc(Cl)ccc2nc(-c2ccc(Cl)c(Cl)c2)n1O	i	i	i	120	nt	i
Oc1ccccc1C1CCCCC1c1ccccc1 (stereo unspecified)	i	i	i	75.6	nt	i
O=C(Nc1ccc(Cl)c([N+](=O)[O-])c1)C(Sc1ccccc1)c1ccccc1 (stereo unspecified)	i	i	i	i	80	64
O=[N+]([O-])c1ccc(N2CCN(C(=S)NCc3ccc(Cl)cc3)CC2)cc1	i	96	i	i	i	57
C=CCn1cc(/C=N/NC(=O)COc2cccc3cccnc23)c2ccccc21	i	i	i	i	i	i
CCc1cc2ccc(C)cc2nc1SCC(=O)c1ccc(NC(C)=O)cc1	i	i	i	87	i	i
Cc1ccc(C)c(OCc2cc(C(=O)N3CCOCC3)no2)c1	i	i	i	i	nt	i
O=C(CCNC(=O)c1ccccc1Cl)Nc1cc(S(=O)(=O)N2CCOCC2)ccc1N1CCCC1	i	i	i	i	nt	i
CCN1CCN(C(=O)/C=C/c2ccc([N+](=O)[O-])cc2)CC1	i	i	i	i	i	i
CC(C)c1ccc(C2CC(=O)c3cnc(N4CCc5ccccc5C4)nc3C2)cc1 (stereo unspecified)	i	i	i	i	58.3	i
O=C(CCC(=O)c1ccc(F)cc1)NCC1(N2CCCCC2)CCCCC1	i	i	i	nt	nt	nt
CCc1ccc2oc(-c3cc(N=Cc4cccc(OC)c4O)ccc3O)nc2c1	i	i	i	i	i	64
COc1ccc(-n2c(SCC(=O)Nc3ccccc3)nc(O)cc2=O)cc1	i	i	i	i	nt	i
Clc1ccc(Sc2cc(N3CCOCC3)nc(-c3ccccc3)n2)cc1	i	i	i	i	nt	i
SMILES	Efflux pump mplx	Beta cell apopt	SUMO Mot1 rescue	CSC inhib	WT yeast gro inh	T cruzi inh
S=C(NCCC(c1ccccc1)c1ccccc1)Nc1ccc(Cl)cc1	i	i	i	i	i	i
CCC(Sc1nc2ccccc2[nH]1)C(=O)Nc1cc(C)on1 (stereo unspecified)	i	i	nt	nt	i	i
CCCCNC(=O)CSc1nc2ccsc2c(=O)n1CCCC(=O)NCCc1ccc(S(N)(=O)=O)cc1	i	i	i	i	i	i
Oc1c(N=NC(=S)Nc2ccccc2F)c2ccccc2n1Cc1ccccc1F	i	i	nt	nt	i	88.5
CCCCn1c(-c2cccc3ccccc23)nc2cc3[nH]c(=O)c(C(C)C)nc3cc21	i	i	i	i	nt	63.0
CCOC(=O)C1(CCCc2ccccc2)CCN(C(=O)CCOC)CC1	i	i	600.1	i	i	i
CC(=O)c1c(COC(=O)c2ccc(Cl)cc2)nc2ccccc2[n+]1[O-]	i	i	i	i	nt	i
CCOC(=O)CC1COCCN1C(=O)c1cc(COc2ccc(F)cc2Cl)on1 (stereo unspecified)	i	i	i	i	nt	i
O=C(CCc1ccccc1)NC(=S)Nc1cccc(Br)c1	i	i	i	i	59	i
Cc1cc(C)n(-c2nc(NC(C)(C)C)nc(NC(C)(C)C)n2)n1	i	?	i	i	i	i
O=C(COC(=O)Cc1n[nH]c(=O)c2ccccc12)NNC(=O)c1ccc(Cl)cc1	i	i	i	nt	nt	nt
O=C(Nc1ccccn1)c1csc2c1CCCC2	i	i	i	i	72	i
N#CCCN(C(=O)COC(=O)c1cc(=O)[nH]c2ccccc12)c1ccccc1	i	i	i	i	nt	nt
Cc1cc(NCCCn2ccnc2)n2nc(C)c(-c3ccc(Cl)cc3)c2n1	i	i	i	125	65	i
Cc1ccc2c(N)c(C(=O)N(c3ccccc3)c3ccccc3)sc2n1	i	i	i	i	i	67
O=C(c1ccc(F)cc1)c1c[nH]c(C(=O)NCCCN2CCOCC2)c1	i	i	i	i	i	i
CSc1nc2cc(Oc3cccc(Cl)c3Cl)c(Cl)cc2[nH]1	i	i	i	103	85	?
C/C(=N\Nc1cc(-c2ccccc2)nc(-c2ccccc2)n1)c1ccc(O)c(C)c1	i	i	i	nt	92	i
Cc1ccc(Nc2nc(-c3cccs3)cs2)nc1	i	i	i	i	69	i
Nc1cccc(-n2nnnc2CN2CCOCC2)c1	i	i	i	i	i	i
c1ccc(Cc2noc(CN3CCN(Cc4ccc5c(c4)OCO5)CC3)n2)cc1	i	i	i	i	i	i
CCN(Cc1ccc2c(c1)OCCO2)C(=O)CN1C(=O)NC2(CCCCC2)C1=O	i	i	i	nt	nt	nt
O=C(NCCN1CCOCC1)c1ccc(=O)oc1	i	nt	i	i	61.9	i
CN1CCC(OC(=O)COc2ccc(Br)cc2)CC1	i	i	i	i	i	i
COc1ccc(S(=O)(=O)N2CCC(C(=O)NCCN3CCOCC3)CC2)cc1C	i	nt	i	i	nt	i
COc1cccc(C(=O)NCCS(=O)(=O)NC2CCCC2)c1	i	i	i	i	nt	i
CC#C[C@]1(O)CC[C@H]2[C@@H]3CCC4=CC(=O)CCC4=C3[C@@H](c3ccc(N(C)C)cc3)C[C@@]21C	i	i	i	i	87	i
COc1ccc2sc(-c3ccc(N(C)C)cc3)c(C#Cc3cncn3C)c2c1	i	i	i	104	nt	nt
Cc1ccccc1Nc1cc2ccccc2c(=O)[nH]1	i	i	i	i	66	i

Screening results (PubChem BioAssay)
